Results reported in ChEMBL document CHEMBL4673243, “Discovery of 9-Cyclopropylethynyl-2-((S)-1-[1,4]dioxan-2-ylmethoxy)-6,7-dihydropyrimido[6,1-a]isoquinolin-4-one (GLPG1205), a Unique GPR84 Negative Allosteric Modulator Undergoing Evaluation in a Phase II Clinical Trial” (J Med Chem, 2020).
Converted amounts (≈) assume the structure as drawn. One block for each molecule: values may come before it.

What was measured:
[1] = in vitro; details: human, liver microsomes
[2] = in vitro; details: rat, liver microsomes
[3] = in vitro; details: mouse, liver microsomes
[4] = Plasma protein binding in mouse at 5 uM measured after 4 hrs by LC-MS/MS analysis
[5] = in vitro; details: mouse, cryopreserved hepatocytes
[6] = Plasma protein binding in human at 5 uM measured after 4 hrs by LC-MS/MS analysis
[7] = Plasma protein binding in rat at 5 uM measured after 4 hrs by LC-MS/MS analysis
[8] = in vitro; details: human, cryopreserved hepatocytes
[9] = physchem; details: aqueous solution with 2% DMSO, pH 7.4
[10] = in vitro; details: rat, cryopreserved hepatocytes
[11] = Apparent permeability from apical to basolateral in human Caco2 cells at 10 uM measured after 60 mins by lucifer yellow dye based LC-MS/MS analysis; details: Caco-2
[12] = Inhibition of embelin-induced migration of human neutrophils preincubated for 30 mins followed by embelin addition and measured after 1 hr by ATPlite luminescence assay; details: Neutrophil
[13] = target: Cytochrome P450 2C9 (Homo sapiens) (UniProt P11712)
Cytochrome P450 2C9 (Homo sapiens), sequence (P11712 whole entry, looked up): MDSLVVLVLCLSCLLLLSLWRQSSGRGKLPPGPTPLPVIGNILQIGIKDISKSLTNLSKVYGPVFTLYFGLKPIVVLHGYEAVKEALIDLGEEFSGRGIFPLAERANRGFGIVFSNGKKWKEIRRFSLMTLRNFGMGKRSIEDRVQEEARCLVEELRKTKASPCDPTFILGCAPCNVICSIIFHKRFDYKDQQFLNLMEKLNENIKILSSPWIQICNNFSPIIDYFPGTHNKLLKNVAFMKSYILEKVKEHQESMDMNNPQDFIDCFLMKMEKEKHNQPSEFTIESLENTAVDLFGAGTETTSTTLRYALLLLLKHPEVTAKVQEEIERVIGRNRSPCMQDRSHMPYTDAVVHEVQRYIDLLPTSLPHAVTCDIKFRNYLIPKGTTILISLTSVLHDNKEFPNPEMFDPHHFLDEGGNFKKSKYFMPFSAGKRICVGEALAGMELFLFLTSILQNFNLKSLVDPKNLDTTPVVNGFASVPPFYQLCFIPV

[14] = target: T1, Cytochrome P450 3A4 (Homo sapiens, UniProt P08684); experiment: Inhibition of human CYP3A4 in human liver microsomes using testosterone as substrate and in presence of co-factor preincubated for 20 mins followed by substrate addition by LC-MS/MS analysis
T1 sequence (P08684 whole entry): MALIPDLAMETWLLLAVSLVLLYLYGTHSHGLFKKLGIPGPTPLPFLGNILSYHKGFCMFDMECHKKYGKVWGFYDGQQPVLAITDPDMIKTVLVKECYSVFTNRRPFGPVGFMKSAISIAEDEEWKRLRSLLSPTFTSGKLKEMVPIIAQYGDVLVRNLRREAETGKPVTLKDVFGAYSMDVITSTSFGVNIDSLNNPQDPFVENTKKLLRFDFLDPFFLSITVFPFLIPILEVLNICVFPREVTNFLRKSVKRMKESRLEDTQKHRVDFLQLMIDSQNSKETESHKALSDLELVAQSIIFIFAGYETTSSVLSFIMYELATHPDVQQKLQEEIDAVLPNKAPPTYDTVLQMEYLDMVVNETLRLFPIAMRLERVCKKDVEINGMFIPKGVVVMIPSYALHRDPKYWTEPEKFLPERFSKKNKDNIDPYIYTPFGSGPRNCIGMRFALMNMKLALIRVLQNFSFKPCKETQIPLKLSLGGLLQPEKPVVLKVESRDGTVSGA

[15] = Thermodynamic solubility of compound at pH 7.4; details: buffer
[16] = in vitro; details: dog, liver microsomes
[17] = in vitro; details: dog, cryopreserved hepatocytes
[18] = Plasma protein binding in dog at 5 uM measured after 4 hrs by LC-MS/MS analysis
[19] = Inhibition of embelin-induced migration of rat neutrophils preincubated for 30 mins followed by embelin addition and measured after 1 hr by celltiter-glo assay; details: Neutrophil
[20] = physchem; details: aqueous solution with 2% DMSO, pH 3
[21] = in vitro; details: rat, cryopreserved hepatocytes; remark: listed apart in the source
[22] = in vitro; details: human, cryopreserved hepatocytes; remark: listed apart in the source
[23] = Thermodynamic solubility of compound at pH 3; details: buffer
[24] = in vitro; details: dog, cryopreserved hepatocytes; remark: listed apart in the source
[25] = target: Cytochrome P450 2C19 (Homo sapiens, UniProt P33261); experiment: Inhibition of CYP2C19 in human liver microsomes using probe substrate and in presence of co-factor preincubated for 20 mins followed by substrate addition by LC-MS/MS analysis
Cytochrome P450 2C19, sequence (P33261 whole entry): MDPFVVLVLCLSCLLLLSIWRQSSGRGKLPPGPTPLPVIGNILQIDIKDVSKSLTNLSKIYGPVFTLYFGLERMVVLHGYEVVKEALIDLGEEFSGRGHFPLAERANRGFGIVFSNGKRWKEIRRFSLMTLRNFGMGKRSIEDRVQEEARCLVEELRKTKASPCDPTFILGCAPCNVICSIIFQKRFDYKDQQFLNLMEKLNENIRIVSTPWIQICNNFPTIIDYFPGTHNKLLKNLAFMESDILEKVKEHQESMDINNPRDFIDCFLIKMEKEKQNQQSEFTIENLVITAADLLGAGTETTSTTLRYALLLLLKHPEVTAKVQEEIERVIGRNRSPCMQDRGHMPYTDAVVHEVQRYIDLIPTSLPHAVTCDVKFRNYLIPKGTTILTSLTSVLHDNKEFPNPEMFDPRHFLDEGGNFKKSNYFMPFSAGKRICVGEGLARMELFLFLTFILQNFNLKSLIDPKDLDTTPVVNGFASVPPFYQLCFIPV

[26] = tested on: Neutrophil; experiment: Inhibition of dog neutrophil cell migration; details: Canis lupus familiaris
[27] = target: Cytochrome P450 2D6 (Homo sapiens) (UniProt P10635)
Cytochrome P450 2D6 (Homo sapiens), sequence (P10635 whole entry, looked up): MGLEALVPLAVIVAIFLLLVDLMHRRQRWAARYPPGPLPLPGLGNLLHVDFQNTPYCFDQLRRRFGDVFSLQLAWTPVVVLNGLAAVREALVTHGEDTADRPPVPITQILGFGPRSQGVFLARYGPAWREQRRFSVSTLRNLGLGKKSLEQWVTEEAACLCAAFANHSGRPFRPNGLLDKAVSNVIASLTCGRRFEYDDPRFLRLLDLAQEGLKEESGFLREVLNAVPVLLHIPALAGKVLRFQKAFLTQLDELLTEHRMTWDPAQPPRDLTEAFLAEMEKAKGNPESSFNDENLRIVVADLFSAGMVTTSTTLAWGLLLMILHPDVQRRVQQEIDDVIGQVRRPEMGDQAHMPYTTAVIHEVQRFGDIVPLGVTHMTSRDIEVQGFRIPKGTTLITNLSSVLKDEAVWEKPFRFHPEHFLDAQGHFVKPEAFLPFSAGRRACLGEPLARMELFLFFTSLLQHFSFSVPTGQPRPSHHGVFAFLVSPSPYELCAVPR

[28] = target: T1, Cytochrome P450 3A4; experiment: Inhibition of CYP3A4 in human liver microsomes using midazolam as substrate and in presence of co-factor preincubated for 20 mins followed by substrate addition by LC-MS/MS analysis
[29] = in vitro; details: mouse, cryopreserved hepatocytes; remark: listed apart in the source
[30] = target: T2, Cytochrome P450 1A2 (Homo sapiens, UniProt P05177); experiment: Inhibition of CYP1A2 in human liver microsomes using probe substrate and in presence of co-factor preincubated for 20 mins followed by substrate addition by LC-MS/MS analysis
T2 sequence (P05177 whole entry): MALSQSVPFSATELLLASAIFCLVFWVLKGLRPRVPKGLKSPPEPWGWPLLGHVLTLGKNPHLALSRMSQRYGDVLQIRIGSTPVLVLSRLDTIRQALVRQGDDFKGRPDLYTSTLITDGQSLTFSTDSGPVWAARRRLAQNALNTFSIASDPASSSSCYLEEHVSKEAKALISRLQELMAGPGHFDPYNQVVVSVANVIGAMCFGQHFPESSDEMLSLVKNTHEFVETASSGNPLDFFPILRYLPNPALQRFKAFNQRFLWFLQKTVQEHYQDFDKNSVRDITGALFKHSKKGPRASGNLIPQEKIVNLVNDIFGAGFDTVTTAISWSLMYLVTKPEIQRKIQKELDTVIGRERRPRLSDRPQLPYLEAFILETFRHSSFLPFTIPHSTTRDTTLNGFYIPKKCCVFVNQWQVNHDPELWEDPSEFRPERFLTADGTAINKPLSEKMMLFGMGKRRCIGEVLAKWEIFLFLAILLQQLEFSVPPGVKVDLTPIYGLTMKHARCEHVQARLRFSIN

[31] = target: 3',5'-cyclic-AMP phosphodiesterase 4A (Homo sapiens, UniProt P27815); experiment: Inhibition of recombinant human PDE4A overexpressed in HEK293 cells assessed as reduction in cAMP hydrolysis by HTRF based immunoassay; assay type: cell-based
3',5'-cyclic-AMP phosphodiesterase 4A, sequence (P27815 whole entry): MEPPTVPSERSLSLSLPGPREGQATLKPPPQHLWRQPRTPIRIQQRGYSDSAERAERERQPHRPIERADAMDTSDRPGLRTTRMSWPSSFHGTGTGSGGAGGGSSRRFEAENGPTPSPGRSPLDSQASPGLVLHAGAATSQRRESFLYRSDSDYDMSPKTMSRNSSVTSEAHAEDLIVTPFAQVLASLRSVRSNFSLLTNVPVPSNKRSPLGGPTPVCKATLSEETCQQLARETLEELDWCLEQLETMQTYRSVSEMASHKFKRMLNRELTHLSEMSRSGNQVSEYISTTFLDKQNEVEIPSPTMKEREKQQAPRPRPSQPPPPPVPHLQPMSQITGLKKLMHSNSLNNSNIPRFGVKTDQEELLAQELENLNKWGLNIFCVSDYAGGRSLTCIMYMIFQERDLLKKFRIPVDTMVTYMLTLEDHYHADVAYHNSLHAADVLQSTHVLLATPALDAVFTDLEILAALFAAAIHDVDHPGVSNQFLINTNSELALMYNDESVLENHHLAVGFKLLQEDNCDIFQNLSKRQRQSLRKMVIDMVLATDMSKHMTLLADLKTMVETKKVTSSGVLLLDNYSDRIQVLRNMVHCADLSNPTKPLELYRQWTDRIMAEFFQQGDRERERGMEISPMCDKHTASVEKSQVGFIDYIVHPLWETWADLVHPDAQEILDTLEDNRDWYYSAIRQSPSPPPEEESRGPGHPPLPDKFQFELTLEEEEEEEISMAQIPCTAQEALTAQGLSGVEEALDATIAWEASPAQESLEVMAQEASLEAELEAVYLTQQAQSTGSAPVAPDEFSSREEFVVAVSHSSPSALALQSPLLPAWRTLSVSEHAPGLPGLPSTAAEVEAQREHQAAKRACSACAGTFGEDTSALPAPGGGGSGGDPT
Summary of the method: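 Human PDE4A from lysate of HEK293 cells overexpressing the enzyme hydrolyses cAMP; remaining cAMP measured by HTRF competitive immunoassay (d2-labelled cAMP vs cryptate anti-cAMP antibody), signal inversely proportional to cAMP; IC50 determined.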

[32] = in vivo; details: male, Sprague-Dawley, rat, po, 5 mg/kg
[33] = in vivo; details: male, Sprague-Dawley, rat, po, 5 mg/kg; remark: listed apart in the source
[34] = in vivo; details: male, Sprague-Dawley, rat, po, 5 mg/kg; remark: listed apart in the source
[35] = in vitro; details: rhesus monkey, liver microsomes

solubility [9]: 3 µg/mL (≈ 8.37 µM)
Compound: CCCCCCOc1cc2n(c(=O)n1)CCc1cc(OC)c(OC)cc1-2

IC50 [12]: 0.128 µM
IC50 ([31]; read-out: IC50): 2.11 µM
solubility [9]: 26 µg/mL (≈ 65.9 µM)
Compound: COc1cc2c(cc1OC)-c1cc(OCCOc3ccccc3)nc(=O)n1CC2

IC50 ([31]; read-out: IC50): 1.09 µM
Compound: COc1cc2c(cc1OC)-c1cc(OCc3ncccc3F)nc(=O)n1CC2

IC50 ([31]; read-out: IC50): 0.586 µM
solubility [9]: 18 µg/mL (≈ 45.5 µM)
Compound: COc1cc2c(cc1OC)-c1cc(OCCOc3ccccn3)nc(=O)n1CC2

solubility [9]: 3 µg/mL (≈ 7.64 µM)
Compound: COc1cc2c(cc1OC)-c1cc(OCCCc3ccccc3)nc(=O)n1CC2

The remaining lines, values behind:

Compound: COc1ccc2c(c1)CCn1c-2cc(OCC2COc3ccccc3O2)nc1=O (centres undefined)
CLint scaled at 0.5 h, 1 µM [1]: 76.7 mL/min/kg
CLint scaled at 0.5 h, 1 µM [2]: 615 mL/min/kg
CLint scaled at 0.5 h, 1 µM [3]: 532 mL/min/kg
fraction unbound at 4 h, 5 µM [4]: 0.01
CLint scaled at 1 µM [5]: 375 mL/min/kg
fraction unbound at 4 h, 5 µM [6]: 0.002
fraction unbound at 4 h, 5 µM [7]: 0.004
CLint scaled at 1 µM [8]: 90 mL/min/kg

Compound: COc1ccc2c(c1)CCn1c-2cc(OC[C@H]2COc3ncccc3O2)nc1=O
CLint scaled at 0.5 h, 1 µM [1]: 35 mL/min/kg
CLint scaled at 0.5 h, 1 µM [2]: 152 mL/min/kg
CLint scaled at 0.5 h, 1 µM [3]: 360 mL/min/kg
fraction unbound at 4 h, 5 µM [4]: 0.087
CLint scaled at 1 µM [5]: 182 mL/min/kg
fraction unbound at 4 h, 5 µM [6]: 0.027
fraction unbound at 4 h, 5 µM [7]: 0.021
CLint scaled at 1 µM [8]: 13.3 mL/min/kg

Compound: O=c1nc(OC[C@H]2COCCO2)cc2n1CCc1cc(C#CC3CC3)ccc1-2
CLint scaled at 0.5 h, 1 µM [1]: 16 mL/min/kg
CLint scaled at 0.5 h, 1 µM [2]: 82.8 mL/min/kg
half-life at 1 µM [10]: > 3.13 h
CLint scaled at 0.5 h, 1 µM [3]: 98.3 mL/min/kg
Papp A→B at 1 h, 10 µM [11]: 31.2 ×10⁻⁶ cm/s
IC50 [12]: 0.051 µM
IC50 [13]: 1.85 µM
IC50 [14]: > 50 µM
solubility thermodynamic [15]: 9.49 µg/mL (≈ 25.1 µM)
fraction unbound at 4 h, 5 µM [4]: 0.017
CLint scaled at 0.5 h, 1 µM [16]: 52.7 mL/min/kg
CLint scaled at 1 µM [17]: < 32 mL/min/kg
fraction unbound at 4 h, 5 µM [18]: 0.033
IC50 [19]: 0.153 µM
CLint scaled at 1 µM [5]: < 72.8 mL/min/kg
solubility [20]: 113 µg/mL (≈ 299 µM)
CLint scaled at 1 µM [21]: < 35.3 mL/min/kg
half-life at 1 µM [22]: > 3.33 h
solubility thermodynamic [23]: 17.6 µg/mL (≈ 46.5 µM)
half-life at 1 µM [24]: > 2.52 h
IC50 [25]: 18.2 µM
IC50 [26]: 0.111 µM
fraction unbound at 4 h, 5 µM [6]: 0.059
IC50 [27]: 31.6 µM
fraction unbound at 4 h, 5 µM [7]: 0.037
IC50 [28]: > 50 µM
half-life at 1 µM [29]: > 3.33 h
IC50 [30]: > 100 µM
solubility [9]: 113 µg/mL (≈ 299 µM)
CLint scaled at 1 µM [8]: < 21.3 mL/min/kg

Compound: O=c1nc(OCC2COCCO2)cc2n1CCc1cc(C#CC3CC3)ccc1-2 (racemic)
CLint scaled at 0.5 h, 1 µM [1]: 36.7 mL/min/kg
CLint scaled at 0.5 h, 1 µM [2]: 23.3 mL/min/kg
CLint scaled at 0.5 h, 1 µM [3]: 162 mL/min/kg
IC50 [12]: 0.017 µM
IC50 ([31]; hek293): Not Active
AUC(0-inf) at 24 h [32]: 10200 ng·h/mL
Tmax [33]: 1.7 h
Cmax at 1.7 h [34]: 2420 ng/mL

Compound: N#Cc1ccccc1-c1ccc2c(c1)CCn1c-2cc(OCC2COCCO2)nc1=O (centres undefined)
CLint scaled at 0.5 h, 1 µM [35]: 193 mL/min/kg
CLint scaled at 0.5 h, 1 µM [1]: 86.7 mL/min/kg
CLint scaled at 0.5 h, 1 µM [2]: 105 mL/min/kg
CLint scaled at 0.5 h, 1 µM [3]: 151 mL/min/kg
AUC(0-inf) at 24 h [32]: 2640 ng·h/mL
CLint scaled at 0.5 h, 1 µM [16]: 167 mL/min/kg

Compound: CN(CC#Cc1ccc2c(c1)CCn1c-2cc(OCC2COCCO2)nc1=O)Cc1ccccc1 (centres undefined)
CLint scaled at 0.5 h, 1 µM [1]: 88.3 mL/min/kg
CLint scaled at 0.5 h, 1 µM [3]: 433 mL/min/kg

Compound: COc1ccc2c(c1)CCn1c-2cc(OCC2CCCCO2)nc1=O (centres undefined)
CLint scaled at 0.5 h, 1 µM [1]: 21.7 mL/min/kg
CLint scaled at 0.5 h, 1 µM [3]: 463 mL/min/kg
CLint scaled at 1 µM [5]: 575 mL/min/kg
CLint scaled at 1 µM [8]: 25 mL/min/kg
